Assay type in all cases: cell-based
The target in experiment [1] is T1, Transient receptor potential cation channel subfamily V member 1 (Homo sapiens, UniProt Q8NER1). Description: Antagonist activity against human TRPV1 expressed in HEK293 cells assessed as inhibition of capsaicin-induced increase in intracellular Ca2+ concentration by Fluo-4-AM dye based spectrofluorimetry.
Experiment [2] addresses Transient receptor potential cation channel subfamily M member 8 (Rattus norvegicus, UniProt Q8R455). Description: Antagonist activity against rat TRPM8 expressed in HEK293 cells assessed as inhibition of icilin-induced increase in intracellular Ca2+ concentration by Fluo-4-AM dye based spectrofluorimetry.
In experiment [3] the target is T2, Transient receptor potential cation channel subfamily A member 1 (Rattus norvegicus, UniProt Q6RI86). Description: Agonist activity at rat TRPA1 expressed in HEK293 cells assessed as increase in intracellular Ca2+ concentration by Fluo-4-AM dye based spectrofluorimetry.
Experiment [4] concerns the target T1, Transient receptor potential cation channel subfamily V member 1. Description: Agonist activity at human TRPV1 expressed in HEK293 cells assessed as increase in intracellular Ca2+ concentration by Fluo-4-AM dye based spectrofluorimetry relative to ionomycin. The method in brief: (§1)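 Same stably transfected HEK293 Fluo-4 calcium assay: human TRPV1, rat TRPM8. Tyrode's buffer pH 7.4, 25 °C, ex 488/em 516 nm. Efficacy is the compound-evoked [Ca2+]i rise normalized to the maximal Ca2+ influx from 4 µM ionomycin. Means of at least 3 determinations.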

Experiment [5] addresses T2, Transient receptor potential cation channel subfamily A member 1. Description: Antagonist activity against rat TRPA1 expressed in HEK293 cells assessed as inhibition of AITC-induced increase in intracellular Ca2+ concentration by Fluo-4-AM dye based spectrofluorimetry.
Experiment [6] addresses Transient receptor potential cation channel subfamily M member 8 (Rattus norvegicus) (UniProt Q8R455). The experiment is described as follows: Agonist activity at rat TRPM8 expressed in HEK293 cells assessed as increase in intracellular Ca2+ concentration by Fluo-4-AM dye based spectrofluorimetry relative to ionomycin. The procedure, abridged:
as §1

Experiment [7] has as its target T1, Transient receptor potential cation channel subfamily V member 1. The experiment is described as follows: Agonist activity at human TRPV1 expressed in HEK293 cells assessed as increase in intracellular Ca2+ concentration by Fluo-4-AM dye based spectrofluorimetry. The method in brief: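 HEK293 stably expressing human TRPV1 or rat TRPM8, grown in EMEM with non-essential amino acids, 10% FBS, 2 mM glutamine, 37 °C, 5% CO2. Fluo-4-AM loaded 1 h at room temperature; cells in Tyrode's buffer pH 7.4, about 100,000 per stirred cuvette. Fluorescence (ex 488/em 516 nm) read at 25 °C before and after various compound concentrations. EC50 from sigmoidal variable-slope fit; at least 3 determinations.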

26 compounds from ChEMBL document CHEMBL3352014, “Effect of acyclic monoterpene alcohols and their derivatives on TRP channels” (Bioorg Med Chem Lett, 2014) can be followed below.

A word on the IC50: it is the midpoint of a concentration-inhibition curve. For orientation: EC50 means the midpoint of the concentration-response curve.

SMILES strings stand for the structures.

T1 sequence (Q8NER1 whole entry): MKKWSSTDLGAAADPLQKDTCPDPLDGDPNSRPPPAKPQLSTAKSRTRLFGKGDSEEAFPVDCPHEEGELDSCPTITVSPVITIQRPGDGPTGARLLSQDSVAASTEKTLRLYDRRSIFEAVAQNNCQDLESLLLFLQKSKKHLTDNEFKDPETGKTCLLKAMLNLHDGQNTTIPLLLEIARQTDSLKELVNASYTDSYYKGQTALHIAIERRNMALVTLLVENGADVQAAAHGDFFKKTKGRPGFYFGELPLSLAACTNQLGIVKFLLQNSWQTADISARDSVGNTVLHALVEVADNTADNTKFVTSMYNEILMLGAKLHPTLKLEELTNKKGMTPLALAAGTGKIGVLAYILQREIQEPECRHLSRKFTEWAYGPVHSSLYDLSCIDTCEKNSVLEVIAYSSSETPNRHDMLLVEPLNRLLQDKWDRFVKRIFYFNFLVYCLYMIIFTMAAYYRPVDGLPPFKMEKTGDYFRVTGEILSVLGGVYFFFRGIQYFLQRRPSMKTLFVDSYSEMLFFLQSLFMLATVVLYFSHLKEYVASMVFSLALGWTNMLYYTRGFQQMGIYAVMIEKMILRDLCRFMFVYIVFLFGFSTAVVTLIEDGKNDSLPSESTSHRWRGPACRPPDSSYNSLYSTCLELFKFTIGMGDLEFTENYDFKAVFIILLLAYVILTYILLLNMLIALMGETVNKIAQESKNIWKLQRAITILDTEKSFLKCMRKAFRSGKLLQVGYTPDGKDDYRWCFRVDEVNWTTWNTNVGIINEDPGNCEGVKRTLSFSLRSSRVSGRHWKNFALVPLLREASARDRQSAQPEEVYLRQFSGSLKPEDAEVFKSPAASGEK
Sequence of Transient receptor potential cation channel subfamily M member 8 (Q8R455 whole entry): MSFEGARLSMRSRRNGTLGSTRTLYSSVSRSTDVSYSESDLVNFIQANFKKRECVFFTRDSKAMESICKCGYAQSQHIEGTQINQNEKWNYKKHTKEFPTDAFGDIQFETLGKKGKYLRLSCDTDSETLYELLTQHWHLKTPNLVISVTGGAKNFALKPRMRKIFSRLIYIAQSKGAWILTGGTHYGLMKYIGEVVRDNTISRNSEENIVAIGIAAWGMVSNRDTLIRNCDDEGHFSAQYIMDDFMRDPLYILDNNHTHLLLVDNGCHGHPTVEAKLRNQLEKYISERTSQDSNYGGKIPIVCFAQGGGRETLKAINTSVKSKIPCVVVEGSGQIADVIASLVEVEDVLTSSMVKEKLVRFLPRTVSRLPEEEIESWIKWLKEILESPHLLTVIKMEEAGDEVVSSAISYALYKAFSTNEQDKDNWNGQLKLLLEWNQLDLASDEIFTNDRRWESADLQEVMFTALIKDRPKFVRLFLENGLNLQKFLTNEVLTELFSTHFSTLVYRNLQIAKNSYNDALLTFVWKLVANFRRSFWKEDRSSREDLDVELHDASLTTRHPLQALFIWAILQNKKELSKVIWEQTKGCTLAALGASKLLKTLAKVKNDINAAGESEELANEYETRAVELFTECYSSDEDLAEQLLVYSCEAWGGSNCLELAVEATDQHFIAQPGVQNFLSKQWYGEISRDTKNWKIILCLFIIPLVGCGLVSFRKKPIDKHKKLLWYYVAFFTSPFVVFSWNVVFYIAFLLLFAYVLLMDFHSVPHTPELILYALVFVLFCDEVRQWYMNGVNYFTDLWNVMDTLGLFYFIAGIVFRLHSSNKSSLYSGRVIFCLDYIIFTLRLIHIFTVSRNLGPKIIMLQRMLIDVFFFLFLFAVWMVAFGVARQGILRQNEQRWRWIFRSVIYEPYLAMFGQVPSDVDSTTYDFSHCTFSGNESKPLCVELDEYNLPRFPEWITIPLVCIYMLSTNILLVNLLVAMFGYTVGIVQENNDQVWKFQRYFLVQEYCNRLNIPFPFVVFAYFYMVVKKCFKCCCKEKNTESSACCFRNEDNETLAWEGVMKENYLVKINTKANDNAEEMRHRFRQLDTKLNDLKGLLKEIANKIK
Sequence of Transient receptor potential cation channel subfamily M member 8 (Rattus norvegicus) (Q8R455 whole entry, looked up): as the sequence (Q8R455 whole entry) above
T2 sequence (Q6RI86 whole entry): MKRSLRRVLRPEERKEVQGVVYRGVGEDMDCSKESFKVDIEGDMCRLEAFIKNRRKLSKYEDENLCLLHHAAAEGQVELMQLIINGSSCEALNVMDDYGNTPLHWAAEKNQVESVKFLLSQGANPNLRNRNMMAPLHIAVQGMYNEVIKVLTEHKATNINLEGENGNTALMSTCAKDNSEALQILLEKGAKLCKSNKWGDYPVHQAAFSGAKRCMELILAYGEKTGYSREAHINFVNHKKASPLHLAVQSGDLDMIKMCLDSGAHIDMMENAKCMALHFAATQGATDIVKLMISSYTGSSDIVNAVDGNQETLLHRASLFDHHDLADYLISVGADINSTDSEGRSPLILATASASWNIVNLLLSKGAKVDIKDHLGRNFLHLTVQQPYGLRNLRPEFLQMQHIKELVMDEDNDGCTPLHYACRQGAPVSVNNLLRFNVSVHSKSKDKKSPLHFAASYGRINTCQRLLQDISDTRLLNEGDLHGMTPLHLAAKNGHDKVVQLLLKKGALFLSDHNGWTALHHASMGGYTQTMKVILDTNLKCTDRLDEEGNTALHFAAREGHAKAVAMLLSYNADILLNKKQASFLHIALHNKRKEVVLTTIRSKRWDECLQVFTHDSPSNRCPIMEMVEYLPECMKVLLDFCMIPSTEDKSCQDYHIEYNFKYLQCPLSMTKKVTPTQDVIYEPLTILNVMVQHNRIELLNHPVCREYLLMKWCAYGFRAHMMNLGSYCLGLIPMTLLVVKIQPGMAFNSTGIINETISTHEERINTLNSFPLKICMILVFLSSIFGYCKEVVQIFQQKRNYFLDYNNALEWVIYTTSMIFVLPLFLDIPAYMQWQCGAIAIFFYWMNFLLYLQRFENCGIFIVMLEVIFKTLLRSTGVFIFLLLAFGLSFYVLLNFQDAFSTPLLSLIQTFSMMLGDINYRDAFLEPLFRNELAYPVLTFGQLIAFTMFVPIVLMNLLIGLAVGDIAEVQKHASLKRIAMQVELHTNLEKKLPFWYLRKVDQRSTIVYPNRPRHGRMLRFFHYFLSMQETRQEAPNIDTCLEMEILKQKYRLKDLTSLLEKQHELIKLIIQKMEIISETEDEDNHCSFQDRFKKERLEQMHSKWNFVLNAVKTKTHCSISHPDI

On to `CC(C)=CCC/C(C)=C\CO` [NEROL], for which the IC50 in experiment [1], in experiment [2] and in experiment [5] was more than 100 µM in each case. In addition, the EC50 in experiment [3] turned out to be 11.7 µM. The Efficacy in experiment [4] and in experiment [6] was less than 10% throughout.
In the case of `CC(C)=CCC/C(C)=C/CNC(=O)Cc1ccc(Cl)cc1`, the IC50 in experiment [1] turned out to be 0.89 µM; in experiment [2], 3.8 µM; in experiment [5] it was 1.4 µM. Moreover, the EC50 in experiment [7] turned out to be 1.1 µM; in experiment [3], 1.2 µM. For the same compound, the Efficacy in experiment [4] was 57.5%; in experiment [6], less than 10%.
For `CC(C)=CCC/C(C)=C\CNC(=O)Nc1cccc(Cl)c1`, the IC50 is 0.38 µM in experiment [1], 0.71 µM in experiment [2] and 0.41 µM in experiment [5]. Also, the EC50 is 1.7 µM in experiment [7] and 0.43 µM in experiment [3]. Moreover, the Efficacy in experiment [4] is 20.1%; in experiment [6], less than 10%.
With `CC(C)=CCC/C(C)=C\COC(=O)Cc1ccc2ccccc2c1`, the IC50 in experiment [1] was more than 100 µM; in experiment [2] it was more than 100 µM; in experiment [5], 0.18 µM. For the same compound, in experiment [3], the EC50 was 0.081 µM. In addition, the Efficacy in experiment [4] and in experiment [6] was less than 10% each time.
As to `CC(C)=CCC/C(C)=C/CNC(=O)NC1CCCCC1`, the IC50 in experiment [1] is 9.9 µM; in experiment [2] it was more than 100 µM; in experiment [5], 11.8 µM. Also, the EC50 in experiment [7] turned out to be 4.8 µM; in experiment [3] it was 4.9 µM. For the same compound, the Efficacy in experiment [4] was 36%; in experiment [6] it was less than 10%.
For the compound `CC(C)=CCC/C(C)=C\COC(=O)Cc1cccc(I)c1`, the IC50 in experiment [1] was more than 100 µM; in experiment [2], more than 100 µM; in experiment [5], 0.94 µM. Moreover, the EC50 in experiment [3] came out at 0.1 µM. Moreover, the Efficacy in experiment [4] and in experiment [6] was less than 10% in each case.
`CC(=O)OC/C=C(/C)CCC=C(C)C` [NERYL ACETATE]: the IC50 in experiment [1] was more than 100 µM; in experiment [2], more than 100 µM; in experiment [5] it was 20.7 µM. The EC50 in experiment [3] was found to be 13.3 µM. In addition, the Efficacy in experiment [4] and in experiment [6] was less than 10% each time.
As for `CC(C)=CCC/C(C)=C\COC(=O)Cc1ccc(C)cc1`, the IC50 in experiment [1] is more than 100 µM; in experiment [2] it was 0.28 µM. For the same compound, the Efficacy in experiment [4] and in experiment [6] was less than 10% in each case.
In the case of `CC(C)=CCC/C(C)=C\COC(=O)c1cccc(C)c1`, the IC50 in experiment [1] is more than 100 µM; in experiment [2], 30.8 µM; in experiment [5], 0.14 µM. For the same compound, the concentration giving a half-maximal response (EC50) in experiment [3] worked out at 0.14 µM. Moreover, the Efficacy in experiment [4] and in experiment [6] was less than 10% throughout.
On to `CC(C)=CCCC(C)CCO` (racemic) [CITRONELLOL], for which the IC50 in experiment [1], in experiment [2] and in experiment [5] was more than 100 µM in each case. In experiment [3], the EC50 is more than 100 µM. Moreover, the Efficacy in experiment [4] and in experiment [6] was less than 10% each time.
Regarding `CC(C)=CCCC(C)CCOC(=O)c1ccc(C)cc1` (stereo unspecified), the IC50 in experiment [1] was more than 100 µM; in experiment [2], more than 100 µM; in experiment [5], 0.87 µM. The EC50 in experiment [3] came to 0.28 µM. Moreover, the Efficacy in experiment [4] and in experiment [6] was less than 10% each time.
Consider `CC(C)=CCC/C(C)=C/COC(=O)Cc1ccc(Cl)cc1`, for which the IC50 is more than 100 µM in experiment [1], more than 100 µM in experiment [2] and 0.13 µM in experiment [5]. For the same compound, the EC50 in experiment [3] is 0.12 µM. The Efficacy in experiment [4] and in experiment [6] was less than 10% throughout.
Turning to `CC(C)=CCC/C(C)=C\COC(=O)c1ccc(C)cc1`, the IC50 in experiment [1] was more than 100 µM; in experiment [2], 1.2 µM; in experiment [5] it was 0.11 µM. Besides, the EC50 in experiment [3] was found to be 0.093 µM. The Efficacy in experiment [4] and in experiment [6] was less than 10% throughout.
For the compound `CC(C)=CCCC(C)CCOC(=O)Cc1ccc(C)cc1` (stereo unspecified), the IC50 is more than 100 µM in experiment [1] and 2.4 µM in experiment [2]. The Efficacy in experiment [4] and in experiment [6] was less than 10% throughout.
For `CC(C)=CCC/C(C)=C\COC(=O)c1ccc(C#N)cc1`, the IC50 in experiment [1] is more than 100 µM; in experiment [2], more than 100 µM; in experiment [5], 0.34 µM. The EC50 in experiment [3] was found to be 0.26 µM. Also, the Efficacy in experiment [4] and in experiment [6] was less than 10% throughout.
For the compound `CC(C)=CCCC(C)CCOC(=O)Cc1ccc(Cl)cc1` (stereo unspecified), the IC50 in experiment [1] is more than 100 µM; in experiment [2], 0.83 µM. In addition, the Efficacy in experiment [4] and in experiment [6] was less than 10% throughout.
Take `CC(C)=CCC/C(C)=C\COC(=O)CCc1ccccc1`: the figures for the IC50 in experiment [1], in experiment [2] and in experiment [5] were more than 100 µM, 0.29 µM and 0.11 µM, respectively. In addition, the EC50 in experiment [3] turned out to be 0.11 µM. Besides, the Efficacy in experiment [4] and in experiment [6] was less than 10% throughout.
On to `CC(C)=CCCC(C)CCOC(=O)CCc1ccccc1` (stereo unspecified), for which the IC50 in experiment [1] is more than 100 µM; in experiment [2] it was more than 100 µM; in experiment [5], 0.34 µM. Besides, the EC50 in experiment [3] turned out to be 0.16 µM. In addition, the Efficacy in experiment [4] and in experiment [6] was less than 10% throughout.
As for `CC(C)=CCC/C(C)=C/COC(=O)c1ccc(C#N)cc1`, the IC50 is more than 100 µM in experiment [1], more than 100 µM in experiment [2] and 0.73 µM in experiment [5]. The EC50 in experiment [3] is 0.48 µM. Further, the Efficacy in experiment [4] and in experiment [6] was less than 10% throughout.
Consider `CC(C)=CCC/C(C)=C\COC(=O)Cc1ccc(Cl)cc1`, for which the IC50 in experiment [1] is more than 100 µM; in experiment [2], 0.75 µM; in experiment [5], 0.013 µM. In addition, the EC50 in experiment [3] was 0.016 µM. The Efficacy in experiment [4] and in experiment [6] was less than 10% throughout.
In the case of `CC(C)=CCC/C(C)=C/COC(=O)c1cc(C(F)(F)F)cc(C(F)(F)F)c1`, the IC50 in experiment [1], in experiment [2] and in experiment [5] was more than 100 µM each time. Moreover, in experiment [3], the EC50 was found to be 11.9 µM. The Efficacy in experiment [4] and in experiment [6] was less than 10% in each case.
Consider `CC(=O)OC/C=C(\C)CCC=C(C)C` [GERANYL ACETATE], for which the IC50 in experiment [1] was more than 100 µM; in experiment [2], more than 100 µM; in experiment [5] it was 21.2 µM. In experiment [3], the EC50 came to 25.8 µM. Also, the Efficacy in experiment [4] and in experiment [6] was less than 10% throughout.
`CC(C)=CCC/C(C)=C/COC(=O)c1cccc(C)c1`: the IC50 in experiment [1] was more than 100 µM; in experiment [2] it was more than 100 µM; in experiment [5], 1.4 µM. Also, the EC50 in experiment [3] is 2.4 µM. Moreover, the Efficacy in experiment [4] and in experiment [6] was less than 10% in each case.
On to `COc1ccc(CC(=O)OC/C=C(/C)CCC=C(C)C)cc1`, for which the IC50 is more than 100 µM in experiment [1], 9.7 µM in experiment [2] and 0.26 µM in experiment [5]. In experiment [3], the EC50 was found to be 0.14 µM. Besides, the Efficacy in experiment [4] and in experiment [6] was less than 10% in each case.
Regarding `CC(C)=CCC/C(C)=C/COC(=O)Cc1ccc(C)cc1`, the IC50 in experiment [1] was more than 100 µM; in experiment [2] it was 5.8 µM. In addition, the Efficacy in experiment [4] and in experiment [6] was less than 10% in each case.
In the case of `CC(C)=CCC/C(C)=C\CNC(=O)CCc1ccccc1`, the IC50 was more than 100 µM in experiment [1], 2.2 µM in experiment [2] and 13.9 µM in experiment [5]. In addition, the EC50 in experiment [3] worked out at 6.6 µM. Moreover, the Efficacy in experiment [4] and in experiment [6] was less than 10% throughout.
